Assay results: ChEMBL document CHEMBL4038284, “Synthesis of novel quinoline-based 4,5-dihydro-1H-pyrazoles as potential anticancer, antifungal, antibacterial and antiprotozoal agents” (Eur J Med Chem, 2017)
In brackets after ≈: the same amount, converted by molar mass.

Tests used:
Candida albicans [1] = assay: Antifungal activity against Candida albicans ATCC 10231 incubated for 48 hrs under dark condition by broth microdilution method; assay type: functional; conditions: ATCC 10231, 48 h
Method in brief: (§1)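 CLSI M27-A3 broth microdilution in RPMI-1640, DMSO ≤1%, compounds at 250-0.98 µg/mL final. Inoculum 1-5 × 10^3 CFU/mL. Incubated 48 h at 30 °C in a moist dark chamber, read at OD405. MIC80 and MIC50 taken from % inhibition dose-response curves (mean ± SEM, triplicate). Amphotericin B was the positive control.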

Pseudomonas aeruginosa = assay: Antibacterial activity against Pseudomonas aeruginosa ATCC 27853 after 24 hrs by resazurin dye based microdilution assay; assay type: functional; conditions: ATCC 27853, 24 h
Method in brief: (§2)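 MIC taken as the lowest concentration giving visible inhibition and/or by resazurin (1 mg/mL). Gentamicin was the control. Run in duplicate, repeated at least three times.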

Staphylococcus aureus [2] = assay: Antibacterial activity against vancomycin-intermediate Staphylococcus aureus after 24 hrs by resazurin dye based microdilution assay; assay type: functional; method in brief: as §2
Candida albicans [3] = assay: Growth inhibition of Candida albicans ATCC 10231 at 125 ug/ml incubated for 48 hrs under dark condition by broth microdilution method relative to control; assay type: functional; conditions: ATCC 10231, 48 h, read-out: GI
Method in brief: (§3)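 CLSI M27-A3 broth microdilution in RPMI-1640, DMSO ≤1%. Inoculum 1-5 × 10^3 CFU/mL. Incubated 48 h at 30 °C, dark. % inhibition = 100 − (OD405 test − sterility control)/(OD405 growth control − sterility control), with growth and sterility control wells. Triplicate.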

Candida albicans [4] = assay: Growth inhibition of Candida albicans ATCC 10231 at 15.62 ug/ml incubated for 48 hrs under dark condition by broth microdilution method relative to control; assay type: functional; conditions: ATCC 10231, 48 h, read-out: GI; method in brief: as §3
Klebsiella pneumoniae [5] = assay: Antibacterial activity against ESBL positive Klebsiella pneumoniae ATCC 700603 after 24 hrs by resazurin dye based microdilution assay; assay type: functional; conditions: Klebsiella pneumoniae, 700603, 24 h; method in brief: as §2
Cryptococcus neoformans [6] = assay: Growth inhibition of Cryptococcus neoformans ATCC 32264 at 15.62 ug/ml incubated for 48 hrs under dark condition by broth microdilution method relative to control; assay type: functional; conditions: ATCC 32264, 48 h, read-out: GI; method in brief: as §3
Candida albicans [7] = assay: Growth inhibition of Candida albicans ATCC 10231 at 31.25 ug/ml incubated for 48 hrs under dark condition by broth microdilution method relative to control; assay type: functional; conditions: ATCC 10231, 48 h, read-out: GI; method in brief: as §3
Staphylococcus aureus [8] = assay: Antibacterial activity against methicillin-resistant Staphylococcus aureus ATCC 43300 after 24 hrs by resazurin dye based microdilution assay; assay type: functional; conditions: ATCC 43300, 24 h
Method in brief: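 Broth microdilution in Mueller Hinton broth, inoculum 5 × 10^5 – 8 × 10^5. Compound stocks diluted in MHB with 5% DMSO and 0.1% Tween 80. Incubation 24 h at 35-37 °C. MIC is the lowest concentration with visible growth inhibition and/or by resazurin (1 mg/mL) read-out. Gentamicin as control. Run in duplicate, replicated at least three times.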

Leishmania panamensis = assay: Antileshmanial activity against EpiR/GFP fused Leishmania panamensis MHOM/CO/87/UA140 intracellular amastigotes infected in human […] cells after 72 hrs by flow cytometric method; assay type: functional, cell-based; conditions: MHOM/CO/87/UA140, 72 h
Method in brief: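 PMA-treated U-937 cells (3 × 10^5 cells/mL) infected with stationary-phase GFP L. panamensis promastigotes (15:1), 3 h at 34 °C, then washed. After 24 h, compounds added at 50, 12.5, 3.125 and 0.78 µg/mL for 72 h at 37 °C. EC50 by Probit; triplicate, two experiments.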

Candida albicans [9] = assay: Growth inhibition of Candida albicans ATCC 10231 at 3.4 ug/ml incubated for 48 hrs under dark condition by broth microdilution method relative to control; assay type: functional; conditions: ATCC 10231, 48 h, read-out: GI
Klebsiella pneumoniae [10] = assay: Antibacterial activity against carbapenemase positive Klebsiella pneumoniae BAA 1705 after 24 hrs by resazurin dye based microdilution assay; assay type: functional; conditions: BAA 1705, 24 h; method in brief: as §2
Cryptococcus neoformans [11] = assay: Growth inhibition of Cryptococcus neoformans ATCC 32264 at 125 ug/ml incubated for 48 hrs under dark condition by broth microdilution method relative to control; assay type: functional; conditions: ATCC 32264, 48 h, read-out: GI; method in brief: as §3
Cryptococcus neoformans [12] = assay: Growth inhibition of Cryptococcus neoformans ATCC 32264 at 250 ug/ml incubated for 48 hrs under dark condition by broth microdilution method relative to control; assay type: functional; conditions: ATCC 32264, 48 h, read-out: GI; method in brief: as §3
Trypanosoma cruzi = assay: Antitrypanosomal activity against Trypanosoma cruzi Tulahuen intracellular amastigote harboring LacZ infected in human U937 cells after 72 hrs by CPRG/Nonidet reagent based spectrophotometric method; assay type: functional, cell-based; conditions: U-937, 72 h
Method in brief: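 U-937 cells at 2.5 × 10^5 cells/mL in RPMI-1640 with 10% serum and 0.1 µg/mL PMA were infected with β-galactosidase-transfected Tulahuen epimastigotes at 5 parasites per cell. Infected cells were exposed to 50, 12.5, 3.125 and 0.78 µg/mL for 72 h. CPRG (100 uM) and 0.1% Nonidet P-40 were added for 3 h, read at 570 nm. EC50 by Probit. Triplicate, at least two experiments; benznidazole as reference.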

Cryptococcus neoformans [13] = assay: Antifungal activity against Cryptococcus neoformans ATCC 32264 incubated for 48 hrs under dark condition by broth microdilution method; assay type: functional; conditions: ATCC 32264, 48 h; method in brief: as §1
Cryptococcus neoformans [14] = assay: Growth inhibition of Cryptococcus neoformans ATCC 32264 at 62.5 ug/ml incubated for 48 hrs under dark condition by broth microdilution method relative to control; assay type: functional; conditions: ATCC 32264, 48 h, read-out: GI; method in brief: as §3
Escherichia coli = assay: Antibacterial activity against Escherichia coli ATCC 25922 after 24 hrs by resazurin dye based microdilution assay; assay type: functional; conditions: ATCC 25922, 24 h; method in brief: as §2
Candida albicans [15] = assay: Growth inhibition of Candida albicans ATCC 10231 at 250 ug/ml incubated for 48 hrs under dark condition by broth microdilution method relative to control; assay type: functional; conditions: ATCC 10231, 48 h, read-out: GI; method in brief: as §3
Candida albicans [16] = assay: Growth inhibition of Candida albicans ATCC 10231 at 7.8 ug/ml incubated for 48 hrs under dark condition by broth microdilution method relative to control; assay type: functional; conditions: ATCC 10231, 48 h, read-out: GI; method in brief: as §3
Neisseria gonorrhoeae = assay: Antibacterial activity against beta lactamase positive Neisseria gonorrhoeae ATCC 31426 by oxidase test; assay type: functional
Method in brief: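 Agar dilution MIC on GC agar with 1% isovitalex containing increasing compound concentrations. Plates inoculated with about 1×10^4 CFU (5 µL). MIC is the lowest concentration that inhibited growth, with growth confirmed by oxidase test. Run in duplicate, repeated at least three times.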

Staphylococcus aureus [17] = assay: Antibacterial activity against methicillin-sensitive Staphylococcus aureus ATCC 25923 after 24 hrs by resazurin dye based microdilution assay; assay type: functional; conditions: ATCC 25923, 24 h; method in brief: as §2
Plasmodium falciparum = assay: Antiplasmodial activity against chloroquine-sensitive Plasmodium falciparum 3D7 assessed as reduction in parasitic LDH activity after 48 hrs by Malstat reagent based […] method; assay type: functional; conditions: 3D7, 48 h
Method in brief: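 Unsynchronized P. falciparum 3D7 at 0.5% parasitemia and 1% hematocrit in RPMI with 3% Albumax II. Exposed to 100, 25, 6.25 and 1.56 µg/mL for 48 h at 37 °C under 90% N2/5% CO2/5% O2. After three freeze-thaw cycles, LDH measured with Malstat and NBT/PES, 1 h in the dark, read at 650 nm. IC50 by Probit; triplicate, ≥2 experiments.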

Cryptococcus neoformans [18] = assay: Growth inhibition of Cryptococcus neoformans ATCC 32264 at 31.25 ug/ml incubated for 48 hrs under dark condition by broth microdilution method relative to control; assay type: functional; conditions: ATCC 32264, 48 h, read-out: GI; method in brief: as §3
Cryptococcus neoformans [19] = assay: Growth inhibition of Cryptococcus neoformans ATCC 32264 at 3.4 ug/ml incubated for 48 hrs under dark condition by broth microdilution method relative to control; assay type: functional; conditions: ATCC 32264, 48 h, read-out: GI
Cryptococcus neoformans [20] = assay: Growth inhibition of Cryptococcus neoformans ATCC 32264 at 7.8 ug/ml incubated for 48 hrs under dark condition by broth microdilution method relative to control; assay type: functional; conditions: ATCC 32264, 48 h, read-out: GI; method in brief: as §3
Candida albicans [21] = assay: Growth inhibition of Candida albicans ATCC 10231 at 62.5 ug/ml incubated for 48 hrs under dark condition by broth microdilution method relative to control; assay type: functional; conditions: ATCC 10231, 48 h, read-out: GI; method in brief: as §3
U-937 = assay: Cytotoxicity against human U937 cells after 72 hrs by MTT assay; assay type: cell-based; conditions: u-937, 72 h
Method in brief: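 Exponentially growing U-937 at 1 × 10^5 cells/mL in RPMI-1640 with 10% FBS were exposed to 200, 50, 12.5 and 3.125 µg/mL for 72 h at 37 °C, 5% CO2. MTT for 3 h, stopped with isopropanol/SDS, formazan read at 570 nm, blank-corrected. LC50 by Probit from % viability against untreated cells. Triplicate, at least two independent experiments.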

Question: With `Cc1ccc(C2=NN(C=O)C(c3cccc(Nc4ccnc5cc(Cl)ccc45)c3)C2)cc1` (stereo not given) as the compound, how does the MIC50 (Candida albicans [1]) read?
Answer: ≥ 250 µg/mL

Question: And the MIC80 (Candida albicans [1])?
Answer: ≥ 250 µg/mL

Question: And the MIC (Pseudomonas aeruginosa)?
Answer: > 1000 µg/mL

Question: What about the MIC (Staphylococcus aureus [2]) of the same compound?
Answer: > 1000 µg/mL

Question: What about the inhibition of growth at 125 µg/mL (Candida albicans [3]) of the same compound?
Answer: 28.5%

Question: What about the inhibition of growth at 15.62 µg/mL (Candida albicans [4]) of the same compound?
Answer: 22.6%

Question: And the MIC (Klebsiella pneumoniae [5])?
Answer: > 1000 µg/mL

Question: And the inhibition of growth at 15.62 µg/mL (Cryptococcus neoformans [6])?
Answer: 43.6%

Question: What about the inhibition of growth at 31.25 µg/mL (Candida albicans [7]) of the same compound?
Answer: 23%

Question: And the MIC (Staphylococcus aureus [8])?
Answer: > 1000 µg/mL

Question: And the EC50 (Leishmania panamensis)?
Answer: 2.19 µg/mL (≈ 4.97 µM)

Question: What about the inhibition of growth at 3.4 µg/mL (Candida albicans [9]) of the same compound?
Answer: 12.7%

Question: And the MIC (Klebsiella pneumoniae [10])?
Answer: > 1000 µg/mL

Question: What about the inhibition of growth at 125 µg/mL (Cryptococcus neoformans [11]) of the same compound?
Answer: 50.7%

Question: And the inhibition of growth at 250 µg/mL (Cryptococcus neoformans [12])?
Answer: 76%

Question: And the EC50 (Trypanosoma cruzi)?
Answer: 0.96 µg/mL (≈ 2.18 µM)

Question: What about the MIC50 (Cryptococcus neoformans [13]) of the same compound?
Answer: 125 µg/mL (≈ 283 µM)

Question: And the MIC80 (Cryptococcus neoformans [13])?
Answer: ≥ 250 µg/mL

Question: And the inhibition of growth at 62.5 µg/mL (Cryptococcus neoformans [14])?
Answer: 44.5%

Question: And the MIC (Escherichia coli)?
Answer: > 1000 µg/mL

Question: What about the inhibition of growth at 250 µg/mL (Candida albicans [15]) of the same compound?
Answer: 48.4%

Question: What about the inhibition of growth at 7.8 µg/mL (Candida albicans [16]) of the same compound?
Answer: 13.7%

Question: And the MIC (Neisseria gonorrhoeae)?
Answer: > 1000 µg/mL

Question: And the MIC (Staphylococcus aureus [17])?
Answer: > 1000 µg/mL

Question: What about the EC50 (Plasmodium falciparum) of the same compound?
Answer: 16.2 µg/mL (≈ 36.7 µM)

Question: What about the inhibition of growth at 31.25 µg/mL (Cryptococcus neoformans [18]) of the same compound?
Answer: 44.4%

Question: What about the inhibition of growth at 3.4 µg/mL (Cryptococcus neoformans [19]) of the same compound?
Answer: 24.8%

Question: What about the inhibition of growth at 7.8 µg/mL (Cryptococcus neoformans [20]) of the same compound?
Answer: 31.1%

Question: And the inhibition of growth at 62.5 µg/mL (Candida albicans [21])?
Answer: 24.3%

Question: And the LC50 (U-937)?
Answer: 1.3 µg/mL (≈ 2.95 µM)
